In brackets after ≈: the same amount, converted by molar mass. Activity calls are given as the source filed them. The rule behind the calls is not given here.
Columns and labels:
[1] = Inhibition of His6-tagged recombinant Plasmodium berghei dihydroorotate dehydrogenase expressed in Escherichia coli using L-dihydroorotate as substrate after 10 to 15 mins by DCIP dye-based assay; conditions: in the assay text read “5 to 10 mins” for “10 to 15 mins”
Method in brief: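 Truncated soluble enzyme lacking the N-terminal membrane domain. Final concentrations: 0.2 mM L-dihydroorotate, 0.02 mM CoQD, 0.12 mM DCIP. Reaction started with 10 nM enzyme and read at 600 nm for 5–10 min at 20 °C. Inhibitor 0.01–100 μM in 3-fold steps, in triplicate. IC50 from a three-parameter fit of vi/vo from initial rates.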

[2] = test system: Plasmodium falciparum; test: Antimalarial activity against Plasmodium falciparum 3D7 infected in human A positive erythrocytes by [3H]hypoxanthine uptake assay in presence of serum in medium; format: functional, organism-based
Method in brief: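 Growth read by [3H]-hypoxanthine uptake. Each concentration run in quadruplicate and fitted to a four-parameter variable-slope log[I]-response model for 50% growth inhibition.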

[3] = test system: Plasmodium falciparum; test: Antimalarial activity against Plasmodium falciparum 3D7 infected in human A positive erythrocytes by [3H]hypoxanthine uptake assay in presence of serum in medium albumax; format: functional, organism-based
[4] = Partition coefficient, log D of the compound at pH 7.4 by UV-HPLC analysis; conditions: octanol/water
[5] = Aqueous solubility of the compound in phosphate buffer at pH 6.5; format: physicochemical; conditions: phosphate buffer, read-out: solubility
Method in brief: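 Non-equilibrium solubility. Concentrated DMSO stocks were diluted into pH 6.5 phosphate buffer (final DMSO 1% v/v) and precipitation was monitored by nephelometry. Solubility is given as the concentration range just before a turbidity signal rose above background.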

[6] = Plasma protein binding in human by albumin chromatographic method; format: ADME, cell-free; conditions: read-out: PPB (converted)
[7] = test system: Liver microsomes; test: Intrinsic clearance in human liver microsome assessed per mg of protein at 1 uM after 60 mins by LC-MS analysis; format: ADME; conditions: microsomes, 1 h, 1 µM
Method in brief: (§1)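 Microsomal stability. Compound at 1 μM with liver microsomes (0.4 mg/mL protein) in 0.1 M phosphate pH 7.4 at 37 °C. Started with an NADPH-regenerating system plus MgCl2; controls lacked NADPH. Quenched with cold acetonitrile at time points up to 60 min. Parent loss measured by LC-MS and fitted to exponential decay to give CLint.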

[8] = test system: Liver; test: Intrinsic clearance in mouse liver microsome assessed per mg of protein at 1 uM after 60 mins by LC-MS analysis; format: ADME; conditions: microsomes, 1 h; method in brief: as §1
[9] = Plasma protein binding in rat by ultracentrifugation analysis; format: ADME, cell-free; conditions: read-out: PPB (converted)
Method in brief: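 Rat plasma spiked at 200 and 2000 ng/mL, then ultracentrifuged at 223,000 × g for 4.2 h at 37 °C. Free drug in the supernatant plasma water was compared with total drug in non-centrifuged plasma kept at 37 °C for the same time, giving fraction bound.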

[10] = test system: Mus musculus; test: Cmax in Swiss mouse at 20 mg/kg, po measured after 24 hrs by LC-MS analysis; format: ADME, organism-based; parameters: dose 20 mg/kg, route oral; conditions: in vivo
Method in brief: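 Non-fasted male Swiss outbred mice given a single oral gavage dose in 0.5% w/v sodium carboxymethylcellulose, 0.5% v/v benzyl alcohol, 0.4% v/v Tween 80. One mouse per time point, cardiac blood under isoflurane, sampling to 24 h. Plasma stabilized, acetonitrile-precipitated, quantified by LC-MS against blank-plasma standards; Cmax read from concentration-time profile.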

[11] = test system: Mus musculus; test: Time duration above 1 uM plasma concentration in Swiss mouse at 20 mg/kg, po; format: ADME, organism-based; parameters: dose 20 mg/kg, route oral; conditions: in vivo
Method in brief: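 Non-fasted male Swiss outbred mice given a single gavage dose in suspension (0.5% Na-CMC, 0.5% benzyl alcohol, 0.4% Tween 80). One mouse per time point; blood taken by cardiac puncture under isoflurane into stabilizer over 24 h. Plasma measured by LC-MS; time above 1 μM read directly from the concentration-time profile.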

[12] = test system: Mus musculus; test: Toxicity in Swiss mouse assessed as adverse effect at 20 mg/kg, po measured after 24 hrs; format: organism-based; parameters: dose 20 mg/kg, route oral; conditions: in vivo
[13] = test system: Rattus norvegicus; test: Toxicity in Sprague-Dawley rat assessed as adverse effects at 20 mg/kg, po; format: organism-based; parameters: dose 20 mg/kg, route oral; conditions: in vivo
Method in brief: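 Male Sprague Dawley rats, fasted overnight, given compound as a 10 min IV jugular infusion (solution) or by oral gavage (suspension), n=2 per group. Monitored through 24 h of cannula blood sampling.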

[14] = test system: Mus musculus; test: Toxicity in Plasmodium berghei ANKA NK65 infected Swiss Webster mouse assessed as adverse effect at 3 to 100 mg/kg, po qd for 4 days; format: organism-based; parameters: dose 3-100 mg/kg, route oral; conditions: in vivo, 96 h
Method in brief: (§2)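 Female Swiss Webster mice, 8-10 weeks old (20-22 g), infected intraperitoneally with 2 × 10^7 P. berghei NK65 ANKA-infected erythrocytes. Oral doses in CMC vehicle (200 μL), first given 3 h post-infection, then at 24, 48 and 72 h. Parasitemia followed daily from 24 h by light microscopy at 1000× oil immersion, counting ≥10 fields of >100 erythrocytes. Mice losing ≥20% body weight were euthanized.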

[15] = test system: Mus musculus; test: Toxicity in Plasmodium berghei ANKA NK65 infected Swiss Webster mouse assessed as adverse effect at 50 mg/kg, po bid for 4 days; format: organism-based; parameters: dose 50 mg/kg, route oral; conditions: in vivo, 96 h
[16] = test system: Plasmodium berghei ANKA; test: Antimalarial activity against Plasmodium berghei ANKA NK65 infected in Swiss Webster mouse assessed as complete cure of animal at 100 mg/kg, po qd measured on day 7 by light microscopic analysis; format: functional, organism-based; parameters: dose 100 mg/kg; method in brief: as §2
[17] = test system: Plasmodium berghei ANKA; test: Antimalarial activity against Plasmodium berghei ANKA NK65 infected in Swiss Webster mouse assessed as complete cure of animal at 50 mg/kg, po bid measured on day 7 by light microscopic analysis; format: functional, organism-based; parameters: dose 50 mg/kg
[18] = species on record: Rattus norvegicus; test: Toxicity in Sprague-Dawley rat assessed as adverse effects; conditions: in vivo
[19] = target: Dihydroorotate dehydrogenase (quinone), mitochondrial (Homo sapiens, UniProt Q02127); test: Inhibition of His6-tagged recombinant human dihydroorotate dehydrogenase expressed in Escherichia coli using L-dihydroorotate as substrate after 5 to 10 mins by DCIP dye-based assay
[20] = target: T1, Dihydroorotate dehydrogenase (Plasmodium falciparum, UniProt Q54A96); test: Inhibition of His6-tagged recombinant Plasmodium falciparum dihydroorotate dehydrogenase expressed in Escherichia coli using L-dihydroorotate as substrate after 5 to 10 mins by DCIP dye-based assay
T1 sequence (Q54A96 whole entry): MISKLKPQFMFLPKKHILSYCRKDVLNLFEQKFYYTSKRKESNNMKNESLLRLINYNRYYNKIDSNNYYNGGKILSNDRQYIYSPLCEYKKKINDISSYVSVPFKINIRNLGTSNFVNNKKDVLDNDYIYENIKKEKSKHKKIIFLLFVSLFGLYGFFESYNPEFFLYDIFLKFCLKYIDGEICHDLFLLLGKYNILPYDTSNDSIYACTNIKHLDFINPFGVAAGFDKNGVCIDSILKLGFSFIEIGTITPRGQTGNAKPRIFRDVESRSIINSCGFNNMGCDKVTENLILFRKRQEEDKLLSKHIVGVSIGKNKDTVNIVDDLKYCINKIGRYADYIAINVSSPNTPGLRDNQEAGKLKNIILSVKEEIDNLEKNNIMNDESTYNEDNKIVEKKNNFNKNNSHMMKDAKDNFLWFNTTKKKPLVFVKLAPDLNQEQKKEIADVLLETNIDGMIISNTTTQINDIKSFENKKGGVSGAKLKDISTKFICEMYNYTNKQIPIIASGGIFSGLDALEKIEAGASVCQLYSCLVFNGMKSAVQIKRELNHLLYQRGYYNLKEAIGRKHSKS

Sequence of Dihydroorotate dehydrogenase (quinone), mitochondrial (Q02127 whole entry): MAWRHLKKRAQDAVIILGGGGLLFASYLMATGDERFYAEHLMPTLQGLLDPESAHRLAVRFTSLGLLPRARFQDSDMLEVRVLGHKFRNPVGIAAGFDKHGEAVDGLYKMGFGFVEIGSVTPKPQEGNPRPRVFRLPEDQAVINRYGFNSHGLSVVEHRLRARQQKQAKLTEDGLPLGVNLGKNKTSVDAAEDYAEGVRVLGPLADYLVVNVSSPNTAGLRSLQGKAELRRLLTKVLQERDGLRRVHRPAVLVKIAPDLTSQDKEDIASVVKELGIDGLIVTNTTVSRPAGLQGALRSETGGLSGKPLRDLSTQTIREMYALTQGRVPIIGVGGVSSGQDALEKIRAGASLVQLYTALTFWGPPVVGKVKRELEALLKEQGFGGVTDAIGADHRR

Structure (SMILES)	IC50 [1] [µM]	EC50 [2] [µM]	EC50 [3] [µM]	logD [4]	solubility [5] [µM]	fraction unbound [6]	CL [7] [µL/min/mg]	CL [8] [µL/min/mg]	fraction unbound [9]	Cmax [10] [µM]	Time [11] [h]	Activity [12]	Activity [13]	Activity [14]	Activity [15]	Activity [16]	Activity [17]	Activity [18]	IC50 [19] [µM]	IC50 [20] [µM]
Cc1cc(Nc2cc(F)c(C(F)(F)F)c(F)c2)n2ncnc2n1	0.28	1.1	0.22	2.9	9 (≈ 2.96 µg/mL)	0.034	< 5	< 6	0.027	33	19	Non-toxic	Non-toxic	Non-toxic	Non-toxic	inactive	inactive	Non-toxic	> 30	0.19
Cc1cc(Nc2ccc(S(F)(F)(F)(F)F)cc2)n2ncnc2n1	0.28	1.3	0.18	3	71 (≈ 24.9 µg/mL)	0.046	< 5	< 6	0.048	12	18	Non-toxic	Non-toxic	Non-toxic	Non-toxic	inactive	inactive	Non-toxic	> 100	0.13
